We go through 18 molecules from ChEMBL document CHEMBL3997779, “Rhodamine B conjugates of triterpenoic acids are cytotoxic mitocans even at nanomolar concentrations” (Eur J Med Chem, 2017).

For one data set, the system named is 518A2. In words: Cytotoxicity against human 518A2 cells after 96 hrs by SRB assay. Type of data set: functional, cell-based. Conditions: 518A2, 96 h. Summed up: (§1)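 EC50 from sulforhodamine B assay after 96 h exposure. Each value is averaged from three independent experiments, each run in triplicate, with 95% confidence interval. Assay cut-off 30 µM.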
A general note: Sulforhodamine B stains cellular protein and so reports cell mass.

Data set [1] deals with A2780. In words: Cytotoxicity against human A2780 cells after 96 hrs by SRB assay. Type of data set: functional, cell-based. Conditions: A2780, 96 h. Summed up: as §1
For a further data set, the system named is HT-29. In words: Cytotoxicity against human HT-29 cells after 96 hrs by SRB assay. Conditions: HT-29, 96 h. It counts as functional, cell-based. Summed up: as §1
The test system of the next data set is MCF7. In words: Cytotoxicity against human MCF7 cells after 96 hrs by SRB assay. Type of data set: functional, cell-based. The settings on record: MCF7, 96 h. Summed up:
as §1

The test system of the next data set is A549. In words: Cytotoxicity against human A549 cells after 96 hrs by SRB assay. Conditions: A549, 96 h. Type of data set: functional, cell-based. An outline of the steps:
as §1

For another data set, the system named is 8505C. In words: Cytotoxicity against human 8505C cells after 96 hrs by SRB assay. Type of data set: functional, cell-based. An outline of the steps:
as §1

Another data set has as its system NIH3T3. In words: Cytotoxicity against mouse NIH/3T3 cells after 96 hrs by SRB assay. It counts as cell-based. The settings on record: NIH3T3, 96 h. An outline of the steps: as §1
A short description of data set [2]: Selectivity factor, ratio of EC50 for mouse NIH/3T3 cells to EC50 for human A2780 cells.
Data set [3] is described as follows: Drug uptake in mitochondria of human A2780 cells at 0.1 uM after 24 hrs by fluorescence and light microscopy. It counts as ADME. An outline of the steps: (§2)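 Approx. 800,000 A2780 cells grown 24 h in 25 cm² flasks. Medium then replaced with compound-containing medium at 0.1 µM, or blank medium as control, for 24 h. Cells collected, centrifuged at 1200 rpm and 4 °C, and washed in PBS. Live cells stained with Hoechst 33342 (DNA) and rhodamine 123 (mitochondria), then imaged by fluorescence and light microscopy.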

Data set [4] has as its system A2780. In words: Induction of morphological changes in human A2780 cells at 0.1 uM after 24 hrs by rhodamine 123/Hoechst 33342 staining-based fluorescence microscopic method. Type of data set: functional, cell-based. An outline of the steps:
as §2

Data set [5] deals with A2780. In words: Induction of apoptosis in human A2780 cells at 0.1 to 0.4 uM after 24 hrs by annexin V/propidium iodide staining-based flow cytometric method relative to control. It counts as functional, cell-based. Summed up: (§3)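 A2780 cells treated at 0.1 µM, and at up to 0.4 µM, compared with untreated control. Stained with annexin V/propidium iodide and quantified by FACS.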
For orientation: Flow cytometry measures light scatter and fluorescence of single cells or particles in a stream.

Data set [6] has as its system A2780. In words: Induction of necrosis in human A2780 cells at 0.1 uM after 24 hrs by annexin V/propidium iodide staining-based flow cytometric method relative to control. It counts as functional, cell-based. Summed up: as §3

The EC50 is the concentration that produces a half-maximal response. Read a low EC50 as a more potent agent.

SMILES strings stand for the structures. Active and inactive are the calls of the source.

For `CC(=O)O[C@H]1CC[C@]2(C)[C@H]3C(=O)C=C4[C@@H]5C[C@@](C)(C(=O)N6CCNCC6)CC[C@]5(C)CC[C@@]4(C)[C@]3(C)CC[C@H]2C1(C)C`, the EC50 came out at 9400 nM with 518A2; 8200 nM in the data set on A2780 [1]; 4500 nM with HT-29; 8400 nM with MCF7; 10500 nM in the data set on A549; 10000 nM in the data set with 8505C. Also, in the data set on NIH3T3, the response was half-maximal at 8700 nM (EC50).
As to `CC(=O)O[C@H]1CC[C@]2(C)[C@H]3CC=C4[C@@H]5[C@@H](C)[C@H](C)CC[C@]5(C(=O)N5CCNCC5)CC[C@@]4(C)[C@]3(C)CC[C@H]2C1(C)C`, the concentration giving a half-maximal response (EC50) in the data set on 518A2 stood at 2600 nM; with A2780 [1], 2100 nM; in the data set on HT-29, 1900 nM; with MCF7, 2000 nM; in the data set on A549, 3200 nM; with 8505C, 3500 nM. A half-maximal response with NIH3T3 (EC50) required 2100 nM.
With `CC(=O)O[C@H]1CC[C@]2(C)[C@H]3CC=C4[C@@H]5CC(C)(C)CC[C@]5(C(=O)N5CCNCC5)CC[C@@]4(C)[C@]3(C)CC[C@H]2C1(C)C`, the EC50 in the data set on 518A2 was 2700 nM; in the data set on A2780 [1], 1700 nM; with HT-29, 1300 nM; with MCF7, 1700 nM; in the data set with A549, 2300 nM; with 8505C, 3800 nM. In the data set on NIH3T3, this molecule came in with a 50% effective concentration (EC50) of 1700 nM.
With `CCN(CC)c1ccc2c(-c3ccccc3C(=O)O)c3ccc(=[N+](CC)CC)cc-3oc2c1` [RHODAMINE], the EC50 with 518A2, in the data set on A2780 [1], with HT-29, in the data set with MCF7, in the data set on A549 and with 8505C was > 30000 nM in each case. In the data set on NIH3T3, the concentration giving a half-maximal response (EC50) was > 30000 nM.
As for `CC(=O)O[C@@H]1C[C@]2(C)[C@H]3CC=C4[C@@H]5CC(C)(C)CC[C@]5(C(=O)N5CCNCC5)CC[C@@]4(C)[C@]3(C)CC[C@H]2C(C)(C)[C@H]1OC(C)=O`, the EC50 stood at 1900 nM in the data set on A2780 [1]; 1600 nM in the data set on HT-29; 1000 nM with MCF7; 1500 nM in the data set on A549; 3200 nM in the data set on NIH3T3.
For `CCN(CC)c1ccc2c(-c3ccccc3C(=O)N3CCN(C(=O)[C@]45CC[C@@H](C(C)=O)[C@@H]4[C@H]4CC[C@@H]6[C@@]7(C)CC[C@H](OC(C)=O)C(C)(C)[C@@H]7CC[C@@]6(C)[C@]4(C)CC5)CC3)c3ccc(=[N+](CC)CC)cc-3oc2c1`, the EC50 with 518A2 worked out at 100 nM; in the data set with A2780 [1] it was 36 nM; with HT-29, 99 nM; in the data set with MCF7, 70 nM; in the data set on A549, 131 nM; with 8505C, 145 nM. In the data set with NIH3T3, this molecule returned a concentration giving a half-maximal response (EC50) of 171 nM.
For the molecule `CC1(C)CC[C@]2(C(=O)O)CC[C@]3(C)C(=CC[C@@H]4[C@@]5(C)C[C@@H](O)[C@H](O)C(C)(C)[C@@H]5CC[C@]43C)[C@@H]2C1` [MASLINIC ACID], the half-maximal effective concentration (EC50) in the data set on 518A2 is 13700 nM; in the data set with A2780 [1] it was 19500 nM; with HT-29, 28800 nM; with MCF7 it was > 30000 nM; in the data set with A549, 23400 nM; in the data set with 8505C, 17000 nM. Also, the EC50 with NIH3T3 worked out at 21100 nM.
On to `CC(=O)[C@@H]1CC[C@]2(C(=O)O)CC[C@]3(C)[C@H](CC[C@@H]4[C@@]5(C)CC[C@H](O)C(C)(C)[C@@H]5CC[C@]43C)[C@@H]12` [PLATANIC ACID], for which the EC50 in the data set on 518A2, with A2780 [1], in the data set on HT-29, in the data set with MCF7, with A549 and in the data set on 8505C was > 30000 nM throughout.
Consider `C=C(C)[C@@H]1CC[C@]2(C(=O)N3CCNCC3)CC[C@]3(C)[C@H](CC[C@@H]4[C@@]5(C)CC[C@H](OC(C)=O)C(C)(C)[C@@H]5CC[C@]43C)[C@@H]12`, for which the EC50 with 518A2 amounted to 1500 nM; in the data set with A2780 [1] it was 1900 nM; with HT-29, 1000 nM; in the data set on MCF7 it was 1400 nM; in the data set with A549, 2200 nM; with 8505C, 2200 nM. The molecule also displayed an EC50 in the data set on NIH3T3 of 900 nM.
In the case of `CCN(CC)c1ccc2c(-c3ccccc3C(=O)N3CCN(C(=O)[C@]45CC[C@@H](C)[C@H](C)[C@H]4C4=CC[C@@H]6[C@@]7(C)CC[C@H](OC(C)=O)C(C)(C)[C@@H]7CC[C@@]6(C)[C@]4(C)CC5)CC3)c3ccc(=[N+](CC)CC)cc-3oc2c1`, the EC50 worked out at 47 nM in the data set with 518A2; 38 nM with A2780 [1]; 83 nM in the data set on HT-29; 75 nM in the data set on MCF7; 140 nM in the data set on A549; 47 nM in the data set on 8505C. Also, the EC50 with NIH3T3 is 137 nM.
As to `C[C@H]1[C@H](C)CC[C@]2(C(=O)O)CC[C@]3(C)C(=CC[C@@H]4[C@@]5(C)CC[C@H](O)C(C)(C)[C@@H]5CC[C@]43C)[C@H]12` [URSOLIC ACID], the EC50 in the data set with 518A2 amounted to 14700 nM; in the data set with NIH3T3, 18700 nM.
In the case of `CCN(CC)c1ccc2c(-c3ccccc3C(=O)N3CCN(C(=O)[C@]45CCC(C)(C)C[C@H]4C4=CC[C@@H]6[C@@]7(C)C[C@@H](OC(C)=O)[C@H](OC(C)=O)C(C)(C)[C@@H]7CC[C@@]6(C)[C@]4(C)CC5)CC3)c3ccc(=[N+](CC)CC)cc-3oc2c1.[Cl-]`, the EC50 in the data set on 518A2 worked out at 11 nM; with A2780 [1] it was 7 nM; in the data set with HT-29, 57 nM; in the data set with MCF7 it was 28 nM; in the data set on A549 it was 186 nM; with NIH3T3, 334 nM. In data set [2], the “Ratio EC50” value is on record as 50. Besides, the Drug uptake entry in [3] is on record as “Active”. Further, the outcome with A2780 [4] and in the data set on A2780 [5] was inactive. In addition, the outcome in the data set with A2780 [6] was Active.
Turning to `CCN(CC)c1ccc2c(-c3ccccc3C(=O)N3CCN(C(=O)[C@]45CCC(C)(C)C[C@H]4C4=CC[C@@H]6[C@@]7(C)CC[C@H](OC(C)=O)C(C)(C)[C@@H]7CC[C@@]6(C)[C@]4(C)CC5)CC3)c3ccc(=[N+](CC)CC)cc-3oc2c1`, the EC50 with 518A2 was 43 nM; in the data set on A2780 [1], 32 nM; in the data set with HT-29 it was 91 nM; in the data set on MCF7 it was 62 nM; with A549, 120 nM; in the data set with 8505C, 45 nM. The same molecule returned a half-maximal effective concentration (EC50) with NIH3T3 of 137 nM.
Consider `C=C(C)[C@@H]1CC[C@]2(C(=O)O)CC[C@]3(C)[C@H](CC[C@@H]4[C@@]5(C)CC[C@H](O)C(C)(C)[C@@H]5CC[C@]43C)[C@@H]12` [BETULINIC ACID], for which the concentration giving a half-maximal response (EC50) in the data set on 518A2 came out at 9400 nM; in the data set with NIH3T3 it was 16100 nM.
Consider `CC1(C)[C@@H](O)CC[C@]2(C)[C@H]3C(=O)C=C4[C@@H]5C[C@@](C)(C(=O)O)CC[C@]5(C)CC[C@@]4(C)[C@]3(C)CC[C@@H]12` [ENOXOLONE], for which the half-maximal effective concentration (EC50) in the data set on 518A2, in the data set on A2780 [1], with HT-29, in the data set on MCF7, in the data set with A549 and in the data set on 8505C was > 30000 nM in each case. The midpoint of the response in the data set on NIH3T3, the EC50, lay at 18700 nM.
Consider `CC1(C)CC[C@]2(C(=O)O)CC[C@]3(C)C(=CC[C@@H]4[C@@]5(C)CC[C@H](O)C(C)(C)[C@@H]5CC[C@]43C)[C@@H]2C1` [OLEANOLIC_ACID], for which the EC50 with 518A2, with HT-29, in the data set with MCF7, in the data set with A549, with 8505C and with NIH3T3 was > 30000 nM each time.
Consider `CC(=O)O[C@H]1CC[C@]2(C)[C@H]3CC[C@@H]4[C@H]5[C@H](C(C)=O)CC[C@]5(C(=O)N5CCNCC5)CC[C@@]4(C)[C@]3(C)CC[C@H]2C1(C)C`, for which the concentration for a half-maximal effect (EC50) was 2700 nM in the data set with 518A2; 3100 nM with A2780 [1]; 2400 nM with HT-29; 2800 nM with MCF7; 3900 nM in the data set with A549; 3700 nM in the data set on 8505C. Besides, it took 700 nM to reach a half-maximal effect in the data set with NIH3T3 (EC50).
For the molecule `C=C(C)[C@@H]1CC[C@]2(C(=O)N3CCN(C(=O)c4ccccc4-c4c5ccc(=[N+](CC)CC)cc-5oc5cc(N(CC)CC)ccc45)CC3)CC[C@]3(C)[C@H](CC[C@@H]4[C@@]5(C)CC[C@H](OC(C)=O)C(C)(C)[C@@H]5CC[C@]43C)[C@@H]12`, the 50% effective concentration (EC50) in the data set with 518A2 is 46 nM; in the data set with A2780 [1] it was 50 nM; with HT-29, 151 nM; in the data set on MCF7, 81 nM; in the data set with A549, 176 nM; in the data set on 8505C it was 62 nM. This molecule displayed a concentration for a half-maximal effect (EC50) in the data set on NIH3T3 of 208 nM.
